Series [1] can be described thus: (§1) Inhibition of RANKL-induced C57BL/6 mouse BMDM differentiation into osteoclasts after 4 days in presence of M-CSF by TRAP assay. The series is classed as functional. As to conditions: C57BL/6, BMDM, 96 h. In short, it runs like this:
(§2)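 Bone marrow cells from femurs and tibiae of 6–8-week-old female C57BL/6 mice; after red-cell lysis, 3 days in α-MEM/10% FBS with penicillin-streptomycin and M-CSF (50 ng/mL); adherent cells kept as BMMs. BMMs (4 × 10^4/well) given M-CSF (50 ng/mL) plus RANKL (100 ng/mL) with vehicle or compound, 4 days. TRAP activity of culture supernatant with chromogenic substrate, OD 540 nm.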

The subject of series [2] is BMDM. The description is as §1. In kind it is functional. In short, it runs like this:
as §2

The subject of series [3] is BMDM. As to the kind of experiment: Inhibition of RANKL-induced C57BL/6 mouse BMDM differentiation into osteoclasts after 4 days in presence of M-CSF by TRAP staining-based light microscopy. The series is classed as functional. The procedure, abridged:
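BMMs (6–8-week-old female C57BL/6 mouse femur/tibia marrow, 3 days with M-CSF 50 ng/mL) seeded at 4 × 10^4/well. Cultured 4 days with M-CSF (50 ng/mL), RANKL (100 ng/mL) and vehicle or compound. Fixed in 10% formalin for 5 min, then TRAP-stained by kit to show TRAP-positive multinucleated osteoclasts.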

The species named for another series is Mus musculus. The series is described as follows: Cytotoxicity against C57BL/6 mouse BMDM assessed as decrease in cell viability at IC50 after 4 days in presence of RANKL/M-CSF by XTT assay. In kind it is toxicity. The conditions noted are these: 96 h.

Regarding `CC1=C(C)[C@@]2(C[C@](C)(O)[C@H]3C[C@H](O)[C@@]4(C)C5=CC[C@H]6C(C)(C)C(=O)[C@H](O)C[C@]6(C)C5=C[C@@H](O2)[C@]34C)OC1=O`, the IC50 in series [1] worked out at 7.4 µM. For the same compound, the inhibition entry in the series with BMDM [2] and in the series with BMDM [3] was “Dose-dependent effect” in each case. In the series listed under Mus musculus, the Activity entry is reported as “Non-Toxic”.

`C=C(CC[C@@H](C(=O)O)[C@H]1[C@H](O)C[C@@]2(C)C3=CC[C@H]4C(C)(C)C(=O)CC[C@]4(C)C3=CC[C@]12C)C(C)C` [POLYPORENIC ACID B]: in series [1], the IC50 was found to be 4.9 µM. The inhibition result with BMDM [2] and in the series with BMDM [3] was “Dose-dependent effect” in each case. Besides, in the series filed under Mus musculus, the Activity entry is recorded as “Non-Toxic”.

As to `CC1=C(C)[C@@]2(C[C@](C)(O)[C@H]3C[C@H](O)[C@@]4(C)C5=CC[C@H]6C(C)(C)[C@@H](O)C(=O)C[C@]6(C)C5=C[C@@H](O2)[C@]34C)OC1=O`, the IC50 in series [1] came out at 4.5 µM. The inhibition entry in the series with BMDM [2] and in the series on BMDM [3] was “Dose-dependent effect” throughout. In the series filed under Mus musculus, the Activity result is “Non-Toxic”.

(Values after ChEMBL document CHEMBL3856214, “Lanostane Triterpenes Isolated from Antrodia heteromorpha and Their Inhibitory Effects on RANKL-Induced Osteoclastogenesis” (J Nat Prod, 2016).)
